XBP1 UPR activ = adaptive UPR (XBP1) activation; CHO-XBP1 luciferase reporter, IRE1-XBP1 UPR activation, luminescence; percent of tunicamycin response, DMSO as zero; activation, % at 20 µM; hit rate 0.33% among 330,000; AID 463104;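 active = versus positive control, 20 µM dose yields 30% or more activation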
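Assay system: IRE1-XBP1 luciferase reporter CHO line. Input: 1000 cells/well. Buffer or medium: F12 with 10% serum. Doses: 20 µM, 1% DMSO. Times: overnight seeding at 37 °C, 6 h compound treatment at 37 °C. Technique: Steady-Glo luciferase glow luminescence, 10 min after reagent addition.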
GAA850 FXN act = activators of GAA850 frataxin (FXN) promoter | HEK293 lucGAA850 FXN promoter luciferase reporter, 24 h; percent of 10 µM SAHA response | activation, % at 6 µM | hit rate 0.56% among 360,000;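 active = activation above the average of all compounds screened plus 3 SD, cutoff fixed separately per campaign, cut at about 7.5% in these data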
UPR CHOP act = activators of apoptotic arm of unfolded protein response (CHOP); activation, % at 10 µM; AID 449763; CHO-CHOP luciferase reporter, UPR activation, luminescence; percent of tunicamycin response over DMSO baseline; hit rate 0.34% among 330,000;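 active = at 10 µM dose, activation of 40% or more, normalized to positive control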
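Material: CHO-CHOP cells, stable luciferase reporter of PERK-eIF2a-CHOP signalling; quantity: 500 reporter cells seeded per well; buffer or medium: F12 medium containing 10% fetal bovine serum; compound: one dose, 10 µM in 0.5% DMSO; incubation: 6 h compound treatment, 37 °C; measured by: Steady-Glo luciferase luminescence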
CHOP inhibitor = CHOP inhibition in unfolded protein response; AID 2732; hit rate 3.8% among 220,000; CHO-K1 CHOP-promoter luciferase, tunicamycin-induced, 15-18 h; inhibition, % at 10 µM;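 active = compounds that reduced the stress-induced luciferase reporter signal by more than about 70% of percent inhibition, limit read from the data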
Hits are given with their value. This is one part of a sample in which hits are shown more often than they occur.

What do the screens show for `Cc1ccc(S(=O)(=O)Nc2ccc(N3CCCCC3)cc2)cc1`?
XBP1 UPR activ: inactive; GAA850 FXN act: inactive; UPR CHOP act: inactive; CHOP inhibitor: inactive

What do the screens show for `CCCCCc1c(C)nc(Nc2nc(C)c3cc(OC)ccc3n2)[nH]c1=O`?
XBP1 UPR activ: inactive; GAA850 FXN act: inactive; UPR CHOP act: inactive; CHOP inhibitor: 90

Results for COc1cccc(N2CCN(C3CC(=O)N(c4ccc(F)c(Cl)c4)C3=O)CC2)c1 (centres undefined) ?
XBP1 UPR activ: inactive; GAA850 FXN act: inactive; UPR CHOP act: inactive; CHOP inhibitor: 71

How did COc1ccc(CN2C(=O)C(CC(=O)NCc3cccs3)CC(C(=O)N(C(C)C)C(C)C)=C2C)cc1 (centres undefined) do in these assays?
GAA850 FXN act: inactive

What do the screens show for `CNC(=S)NNC(=O)COc1ccccc1C`?
XBP1 UPR activ: inactive; GAA850 FXN act: inactive; UPR CHOP act: inactive; CHOP inhibitor: inactive

What do the screens show for `CC(Sc1ccc(S(=O)(=O)N2CCCCC2)cn1)C(N)=O` (centres undefined)?
GAA850 FXN act: inactive

What do the screens show for `Nc1nc(-c2ccc(F)cc2)cc(C(F)(F)F)n1`?
XBP1 UPR activ: inactive; GAA850 FXN act: inactive; UPR CHOP act: inactive; CHOP inhibitor: inactive

How did COc1ccc(OCC(=O)Nc2cccc(-c3nc4ccccc4o3)c2)cc1 do in these assays?
XBP1 UPR activ: inactive; GAA850 FXN act: inactive; UPR CHOP act: inactive; CHOP inhibitor: 75

How did CC(C)CC(=O)O/N=C1\C(=O)N(Cc2ccc(Cl)cc2)c2ccc([N+](=O)[O-])cc21 do in these assays?
XBP1 UPR activ: inactive; UPR CHOP act: inactive; CHOP inhibitor: 90.3

What do the screens show for `COc1ccc(Cn2c(O)c(C=Nc3ccc(O)cc3)c3ccccc3c2=O)cc1`?
XBP1 UPR activ: inactive; GAA850 FXN act: inactive; UPR CHOP act: inactive; CHOP inhibitor: 85.4

What do the screens show for `Cc1ccc(C)c(N2CCN(C(=O)Cc3cn(C)c4ccccc34)CC2)c1`?
XBP1 UPR activ: inactive; GAA850 FXN act: inactive; UPR CHOP act: inactive; CHOP inhibitor: 74

What do the screens show for `CC(C)CCn1c(SCCc2ccccc2)nc2c1c(=O)[nH]c(=O)n2C`?
XBP1 UPR activ: inactive; GAA850 FXN act: inactive; UPR CHOP act: inactive; CHOP inhibitor: 75

How did NC(=O)CC(NC(=O)c1ccccc1)c1ccc(NCCc2ccc(F)cc2)c([N+](=O)[O-])c1 (centres undefined) do in these assays?
XBP1 UPR activ: inactive; GAA850 FXN act: inactive; UPR CHOP act: inactive; CHOP inhibitor: 92

What do the screens show for `CC(C)[C@H](NC(=O)c1ccccc1)C(=O)OCC(=O)c1ccc2c(c1)NC(=O)CO2`?
XBP1 UPR activ: inactive; GAA850 FXN act: inactive; UPR CHOP act: inactive; CHOP inhibitor: inactive

What do the screens show for `CSc1nnc(CSCc2ccc(Cl)cc2Cl)n1-c1ccccc1`?
XBP1 UPR activ: inactive; GAA850 FXN act: inactive; UPR CHOP act: inactive; CHOP inhibitor: 79.3

How did OC(c1cc(F)cc(Cl)c1)c1ncc(-c2ccc3ccccc3c2)[nH]1 (centres undefined) do in these assays?
GAA850 FXN act: inactive

How did CCC(=O)N1CCC1(C)C(=O)Nc1cnc2ccccc2c1 (centres undefined) do in these assays?
GAA850 FXN act: inactive

How did CCOC(=O)C1(C)CCCN1C(=O)c1ccccc1F (centres undefined) do in these assays?
GAA850 FXN act: inactive

Results for CCc1cc2c(=O)c(-c3cnn(-c4ccccc4)c3)c(C)oc2cc1OCC(=O)Nc1ccc(F)c(F)c1 ?
XBP1 UPR activ: inactive; GAA850 FXN act: inactive; UPR CHOP act: inactive; CHOP inhibitor: 86

What do the screens show for `O=C(NCCN1CCc2ccccc2C1)C1CC(=O)N(C2CCCC2)C1` (centres undefined)?
XBP1 UPR activ: inactive; GAA850 FXN act: inactive; UPR CHOP act: inactive; CHOP inhibitor: 89

Results for COc1ccc(-c2csc3ncn(-c4ccc(C)cc4)c(=O)c23)cc1OC ?
XBP1 UPR activ: inactive; GAA850 FXN act: inactive; UPR CHOP act: inactive; CHOP inhibitor: inactive

Results for Cc1ccc(-n2ncc3c(=O)n(-c4ccc(C)c(C)c4)c(C)nc32)cc1 ?
XBP1 UPR activ: inactive; GAA850 FXN act: inactive; UPR CHOP act: inactive; CHOP inhibitor: 73

What do the screens show for `COC(=O)/C(=C\c1ccc(O)cc1)c1nc2ccccc2[nH]1`?
XBP1 UPR activ: inactive; GAA850 FXN act: inactive; UPR CHOP act: inactive; CHOP inhibitor: inactive

What do the screens show for `O=C(Nc1ccc2c(c1)CN(C(=O)Nc1ccc(F)cc1)CC2)c1ccccn1`?
GAA850 FXN act: inactive

What do the screens show for `CC(C)c1ccc2c(c1)CCC1C(C)(CN)CCCC21C` (centres undefined)?
GAA850 FXN act: inactive; CHOP inhibitor: 102.1

How did Cc1cccc(-c2noc(CCC(=O)Nc3ccccc3)n2)c1 do in these assays?
XBP1 UPR activ: inactive; GAA850 FXN act: inactive; UPR CHOP act: inactive; CHOP inhibitor: inactive

What do the screens show for `Cc1ccccc1OCC(=O)Nc1cccc(C(=O)O)c1`?
GAA850 FXN act: inactive; CHOP inhibitor: 89.0

What do the screens show for `OCCN(Cc1ccccc1)CC(O)COc1ccc(-c2ccccc2)cc1` (centres undefined)?
XBP1 UPR activ: inactive; GAA850 FXN act: inactive; UPR CHOP act: inactive; CHOP inhibitor: 76.1

Results for O=C1CCCCC1C(Nc1ccc(Cl)cc1)c1ccccc1 (centres undefined) ?
XBP1 UPR activ: inactive; GAA850 FXN act: inactive; UPR CHOP act: inactive; CHOP inhibitor: 94

How did CC1(C(=O)NS(=O)(=O)c2ccccc2OC(F)(F)F)CCN1C(=O)Cc1ccccc1 (centres undefined) do in these assays?
GAA850 FXN act: inactive

How did CC(C)c1ccc(NC(=O)C2Cc3c(-c4cccc(F)c4)ccnc3O2)cc1 (centres undefined) do in these assays?
GAA850 FXN act: inactive

Results for CCc1ccc2nc(N3C(=O)C(O)=C(C(=O)c4ccco4)C3c3cccs3)sc2c1 (centres undefined) ?
XBP1 UPR activ: inactive; GAA850 FXN act: inactive; UPR CHOP act: inactive; CHOP inhibitor: 80

What do the screens show for `Cc1ccsc1-c1nc(CSCC(=O)NCc2ccc3c(c2)OCO3)c(C)o1`?
XBP1 UPR activ: inactive; GAA850 FXN act: inactive; UPR CHOP act: inactive; CHOP inhibitor: 81

Results for COc1ccc(C=NN=C2c3ccccc3-c3ccccc32)cc1OC ?
GAA850 FXN act: inactive

Results for CCOC(=O)c1ccc(NS(=O)(=O)c2ccc(SC)cc2)cc1 ?
XBP1 UPR activ: inactive; GAA850 FXN act: inactive; UPR CHOP act: inactive; CHOP inhibitor: 78

What do the screens show for `O=C1CCCCC1Nc1ccc(Cl)cc1` (centres undefined)?
GAA850 FXN act: inactive

Results for CCOc1ccc(N2CC(C(=O)Nc3cccc(S(=O)(=O)N4CCOCC4)c3)CC2=O)cc1 (centres undefined) ?
GAA850 FXN act: inactive

How did COc1ccc(-n2c(C)nc3c(cnn3-c3ccc(C)c(C)c3)c2=O)cc1 do in these assays?
XBP1 UPR activ: inactive; GAA850 FXN act: inactive; UPR CHOP act: inactive; CHOP inhibitor: 73
